From PubChem
Rows were chosen to be rich in hits. Some 4% of all compounds tested hit in one or more screens of this group.
Mdm2 MdmX PPI: human Mdm2/MdmX binding inhibition; inhibition, % at 8 µM; AID 485346; SaOS-2 split-luciferase Mdm2/MdmX complementation, luminescence; O15151+Q00987; 3% of 330,000 active;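 active = inhibition of at least 50% at 8 µM in the primary screen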
ABHD5-PLIN5 inh: blocks binding of human ABHD5 to perilipin-5. Q00G26+Q8WTS1. Split G. princeps luciferase complementation, luminescence, 4 h. inhibition, % at 4 µM. 0.78% of 360,000 active. AID 602281;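 active = inhibition above the mean inhibition across every tested compound plus 3 SD, cut at about 22% in these data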
Target sequence (Q00G26 whole entry, looked up): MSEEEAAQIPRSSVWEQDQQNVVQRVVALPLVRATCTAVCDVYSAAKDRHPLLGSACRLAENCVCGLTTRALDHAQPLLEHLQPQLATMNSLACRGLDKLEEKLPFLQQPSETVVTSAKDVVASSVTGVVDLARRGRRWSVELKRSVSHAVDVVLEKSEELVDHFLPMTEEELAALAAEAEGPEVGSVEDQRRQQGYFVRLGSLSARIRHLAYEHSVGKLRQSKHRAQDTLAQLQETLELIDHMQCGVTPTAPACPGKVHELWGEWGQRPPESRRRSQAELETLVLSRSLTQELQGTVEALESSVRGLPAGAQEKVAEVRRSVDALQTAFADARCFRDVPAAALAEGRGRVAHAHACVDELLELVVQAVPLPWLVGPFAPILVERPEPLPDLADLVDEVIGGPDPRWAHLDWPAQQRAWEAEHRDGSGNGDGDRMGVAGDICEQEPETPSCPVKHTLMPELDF
Target sequence (Q8WTS1 whole entry, looked up): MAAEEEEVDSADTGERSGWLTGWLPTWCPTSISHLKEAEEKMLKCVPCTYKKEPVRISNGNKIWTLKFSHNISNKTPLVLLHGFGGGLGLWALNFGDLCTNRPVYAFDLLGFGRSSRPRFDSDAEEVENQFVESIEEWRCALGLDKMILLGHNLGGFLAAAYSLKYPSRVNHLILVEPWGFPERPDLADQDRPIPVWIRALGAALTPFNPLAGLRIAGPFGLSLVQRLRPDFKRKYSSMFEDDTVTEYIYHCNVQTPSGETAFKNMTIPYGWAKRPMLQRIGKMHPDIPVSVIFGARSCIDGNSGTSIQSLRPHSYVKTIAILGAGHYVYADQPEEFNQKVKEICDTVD
XBP1 UPR activ: adaptive UPR (XBP1) activation; CHO-XBP1 luciferase reporter, IRE1-XBP1 UPR activation, luminescence; percent of tunicamycin response, DMSO as zero; activation, % at 20 µM; 0.33% of 330,000 active; AID 463104;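 active = versus positive control, 20 µM dose yields 30% or more activation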
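Material: CHO cell line with stable XBP1 luciferase reporter; schedule: 16-18 h cell attachment at 37 °C, then 6 h compound exposure; signal: glow luminescence from Steady-Glo reagent; medium: serum-containing F12 medium, 10% FBS; benchmarks: tunicamycin 10 µg/mL and vehicle-only wells; read-out: percent activation relative to tunicamycin reference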
Granule exo inh: lytic granule exocytosis inhibition; TALL-104 LAMP-1 surface exposure, flow cytometry; cells stimulated with thapsigargin and PMA; inhibition, % at 10 µM; 0.66% of 360,000 active; AID 651702;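 active = inhibition above about 55%, limit read from the data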
CHOP UPR activ: activators of apoptotic arm of unfolded protein response (CHOP); AID 449763; activation, % at 10 µM; 0.34% of 330,000 active; CHO-CHOP luciferase reporter, UPR activation, luminescence; percent of tunicamycin response over DMSO baseline;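 active = at 10 µM dose, activation of 40% or more, normalized to positive control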
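Dosing – one dose, 10 µM in 0.5% DMSO · System – CHO-CHOP cells, stable luciferase reporter of PERK-eIF2a-CHOP signalling · Input – 500 cells/well · Control set – tunicamycin 10 µg/mL final as positive, DMSO-only wells as negative · Timing – 6 h compound treatment, 37 °C · Measure – % activation vs tunicamycin · Technique – luminescence read with Steady-Glo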
Mdm2-MdmX conf: confirmation of human Mdm2/MdmX interaction inhibitors. shares compounds with Mdm2 MdmX PPI. Mdm2-MdmX binding, luminescent assay. inhibition, % at 8 µM. 55% of 10,000 active. AID 489028; in the data active = inhibition above about 40%
FLuc counter: inhibits full-length luciferase, flagging false Mdm2/MdmX hits; SaOS-2 full-length luciferase counterscreen, luminescence; AID 504607; inhibition, % at 8 µM; shares compounds with Mdm2 MdmX PPI; 77% of 6,200 active;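 active = mean inhibition at 8 µM reaching about 37%, which flags the compound as non-specific, limit read from the data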;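 note: p53-null SaOS-2 cells with luciferase driven by a doxycycline-inducible promoter; compound on cells about two nights before reading with doxycycline added after day one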
ABHD5-PLIN5 conf: confirmation of human ABHD5-PLIN5 interaction inhibitors; biochemical ABHD5-PLIN5 interaction, luminescence; shares compounds with ABHD5-PLIN5 inh; 67% of 2,200 active; inhibition, % at 4 µM; in the data active = inhibition above about 23%
HNF4 counter: active in HNF4 split-luciferase counter-screen for ABHD5-PLIN5 inhibitors. shares compounds with ABHD5-PLIN5 inh. HNF4 dimerization, luminescence, biochemical. inhibition, % at 4 µM. 77% of 2,200 active. AID 651674;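 active = mean inhibition across replicate wells exceeding the computed hit threshold, cut at about 13% in these data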;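 note: light from luciferase halves that rejoin when HNF4 fusion proteins dimerize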
Exocytosis CP01: lytic granule exocytosis inhibition | inhibition, % at 10 µM | TALL-104 cells, LAMP-1 externalization, flow cytometry; stimulated with PMA plus thapsigargin | 11% of 1,500 active | AID 651954 | shares compounds with Granule exo inh; in the data active = inhibition above about 60%
Each line names hits and unclear results; the compound was inactive in the other large screens (follow-up assays come after a bar, where shown).

CC1=CC2/C=C(\C)CCC(O)C(O)/C=C/C(=O)C23C(=O)NC(CC(C)C)C3C1C (stereo not given)	Mdm2 MdmX PPI 100, ABHD5-PLIN5 inh 65 | Mdm2-MdmX conf 100 | FLuc counter 51 | ABHD5-PLIN5 conf 90 | HNF4 counter 103
Clc1cccc(Cl)c1C1N2CCCN12 (stereo not given)	none
O=C(O)CCn1cc(C=C2C(=O)NC(=S)NC2=O)c(-c2ccccc2)n1	none
Nc1c(C(=O)NCc2ccco2)c2nc3ccccc3nc2n1Cc1ccccc1	ABHD5-PLIN5 inh 25 | ABHD5-PLIN5 conf 35 | HNF4 counter 36
CCCCn1c(=O)c(C=Nc2cccnc2Cl)c(O)n(CCCCl)c1=O	none
O=C1NC(=O)N(c2ccc(Cl)cc2)C(=O)/C1=C/c1coc2ccc(O)cc2c1=O	ABHD5-PLIN5 inh 25 | ABHD5-PLIN5 conf 87 | HNF4 counter 81
Cc1ccc(N2C(=O)NC(=O)/C(=C/c3cnc(-c4ccccc4)nc3)C2=O)cc1C	ABHD5-PLIN5 inh 33 | ABHD5-PLIN5 conf 87 | HNF4 counter 73
O=c1nc(/C=C/c2ccc(Cl)cc2Cl)cc(C(F)(F)F)[nH]1	ABHD5-PLIN5 inh 36 | ABHD5-PLIN5 conf 70 | HNF4 counter 48
COc1ccc2[nH]c(C)c(CCNCc3cccnc3)c2c1	none
CCOc1cccc(CNCCc2c(C)[nH]c3ccc(OC(F)(F)F)cc23)c1O	Mdm2 MdmX PPI 98, Granule exo inh 78 | Mdm2-MdmX conf 85 | FLuc counter inactive | Exocytosis CP01 83
Cc1ccccc1CN1Cc2cnnn2-c2ccccc2C1C#N (stereo not given)	ABHD5-PLIN5 inh 74 (no result: Mdm2 MdmX PPI, XBP1 UPR activ, CHOP UPR activ) | ABHD5-PLIN5 conf 96 | HNF4 counter 96
COc1ccccc1C=C1C(=O)NC(=S)NC1=O	none (no result: Mdm2 MdmX PPI, XBP1 UPR activ, CHOP UPR activ)
CCOC(=O)c1c(NC(=O)c2c(N)n(CCCOC)c3nc4ccccc4nc23)sc2c1CCCC2	none
O=C1NC(=O)N(c2ccccc2)C(=O)/C1=C\c1ccccc1[N+](=O)[O-]	ABHD5-PLIN5 inh 24 | ABHD5-PLIN5 conf 78 | HNF4 counter 80
CN(C)c1ccc(/C=C/c2cc[n+](C)c3ccccc23)cc1	ABHD5-PLIN5 inh 23 (no result: Mdm2 MdmX PPI, XBP1 UPR activ, CHOP UPR activ) | ABHD5-PLIN5 conf 31 | HNF4 counter 30
C=C(COC(C)=O)CC1CC(O)[C@]2(C)OC3CC4OC5C[C@]6(C)O[C@]7(C)CCC8OC9C[C@]%10(C)OC%11C(C)=CC(=O)OC%11CC%10OC9C[C@@H](C)C8OC7CC6O[C@]5(C)C/C=C\C4OC3CC2O1 (stereo not given in full)	none
NC(=S)c1cn(C2OC(CO)C(O)C2O)c2ncnc(N)c12 (stereo not given)	none (no result: Mdm2 MdmX PPI, XBP1 UPR activ, CHOP UPR activ)
COC(=O)C1=C(c2ccc(OC(F)(F)F)cc2)C[C@@H]2CC[C@H]1N2C(=O)NCc1cccc2ccccc12	none
O=C1CC(=O)N(c2ccc(Cl)cc2Cl)C(=O)N1	none
CCCCCCCSc1cc(OC)c(CCNC)cc1OC	Mdm2 MdmX PPI 53, Granule exo inh 85 | Mdm2-MdmX conf inactive | Exocytosis CP01 inactive
CCc1nnc(NS(=O)(=O)c2ccc(N=Cc3c(O)n(-c4ccc(Cl)cc4)c(=O)[nH]c3=O)cc2)s1	ABHD5-PLIN5 inh 30 | ABHD5-PLIN5 conf inactive | HNF4 counter 16
C=C1C(=O)O[C@@H]2C[C@@H](C)[C@@H]3C=CC(=O)[C@@]3(C)[C@@H](O)[C@H]12	Mdm2 MdmX PPI 95, ABHD5-PLIN5 inh 82 | Mdm2-MdmX conf 99 | FLuc counter 51 | ABHD5-PLIN5 conf 91 | HNF4 counter 90
N#Cc1ccc(NC(=O)CN2C(=O)NC3(CCCC3)C2=O)cc1Cl	none
O=c1cccc2n1CC1CC2CN(Cc2c(F)cccc2Cl)C1 (stereo not given)	none
CNS(=O)(=O)c1ccc(N=Cc2c(O)n(-c3ccc(C)cc3)c(=O)[nH]c2=O)cc1	ABHD5-PLIN5 inh 28 | ABHD5-PLIN5 conf inactive | HNF4 counter 37
COc1ccc(NC(=O)CN2C3CCC2CC(O)(c2cccnc2)C3)cc1OC (stereo not given)	none
O=C1NC(=O)N(c2ccccc2)C(=O)/C1=C/c1coc2ccc(O)cc2c1=O	ABHD5-PLIN5 inh 37 | ABHD5-PLIN5 conf 90 | HNF4 counter 88
N#CCCn1cc(C=C2C(=O)NC(=O)NC2=O)c(-c2ccccc2)n1	ABHD5-PLIN5 inh 23 | ABHD5-PLIN5 conf 51 | HNF4 counter 84
O=C(NC1CCCCC1)Oc1cc2oc(=O)sc2cc1Cl	ABHD5-PLIN5 inh 69 | ABHD5-PLIN5 conf inactive | HNF4 counter 14
CC(=O)N(C1=NCCCS1)c1ccc(F)cc1	none
COC(=O)C1=C(c2ccc(OCc3ccccc3)cc2)C[C@@H]2CC[C@H]1N2C(=O)NCCN1CCOCC1	none
C=C(CO)CC1CC(O)[C@]2(C)OC3CC4OC5C[C@]6(C)O[C@]7(C)CCC8OC9C[C@]%10(C)OC%11C(C)=CC(=O)OC%11CC%10OC9C[C@@H](C)C8OC7CC6O[C@]5(C)C/C=C\C4OC3CC2O1 (stereo not given in full)	none
S=P(Nn1cnnc1)(c1ccccc1)c1ccccc1	ABHD5-PLIN5 inh 30 | ABHD5-PLIN5 conf inactive | HNF4 counter inactive
COc1ccc(OC)c([C@@H](O)[C@H](C)NC(C)(C)C)c1	none
CC/C(=N\Nc1ccccc1)c1c(O)n(-c2ccccc2)c(=O)[nH]c1=O	ABHD5-PLIN5 inh 25 | ABHD5-PLIN5 conf inactive | HNF4 counter 19
Nc1c(C(=O)NCc2ccco2)c2nc3ccccc3nc2n1Cc1ccc(F)cc1	none
CN1C(=O)C(=Cc2ccc(N3CCOCC3)c([N+](=O)[O-])c2)C(=O)N(C)C1=O	none (no result: ABHD5-PLIN5 inh, Granule exo inh)
CC(C)NC(=O)Cn1cc(C(=O)c2ccccc2)c2ccccc21	none
O=C1NC(=O)C(=Cc2ccc(N3CCN(C(=O)c4ccccc4)CC3)c([N+](=O)[O-])c2)C(=O)N1	ABHD5-PLIN5 inh 41 | ABHD5-PLIN5 conf 91 | HNF4 counter 90
C[n+]1c(-c2ccccc2)cc(-c2ccc(O)cc2)cc1-c1ccccc1	none
COC(=O)c1nc(-c2ccc3c(n2)C(=O)C(N)=C(OC)C3=O)c(N)c(-c2ccc(OC)c(OC)c2O)c1C	ABHD5-PLIN5 inh 25 | ABHD5-PLIN5 conf inactive | HNF4 counter 14
CCOC(=O)C1C(OC(=O)c2ccccc2)CC2CCC1N2C (stereo not given)	ABHD5-PLIN5 inh 26 (no result: Mdm2 MdmX PPI, XBP1 UPR activ, CHOP UPR activ) | ABHD5-PLIN5 conf 35 | HNF4 counter inactive
Cc1ccc(-n2c(O)c(C=Nc3ccc(S(N)(=O)=O)cc3)c(=O)[nH]c2=O)cc1	none
O=C1NC(=S)NC(=O)C1=Cc1cccn1-c1ccc(O)cc1	ABHD5-PLIN5 inh 24 (no result: Mdm2 MdmX PPI, XBP1 UPR activ, CHOP UPR activ) | ABHD5-PLIN5 conf 91 | HNF4 counter 95
